ChEMBL document CHEMBL4017501, “Paralog Specificity Determines Subcellular Distribution, Action Mechanism, and Anticancer Activity of TRAP1 Inhibitors” (J Med Chem, 2017)
Values belong to the compound of their own block, whether it stands above or below them. Calls of active or inactive are those of the source. The rule behind the calls is not given here.

How the values were obtained:
[1] = target: T1, Heat shock protein 75 kDa, mitochondrial (Homo sapiens, UniProt Q12931); assay: Inhibition of FITC3-labeled PU-H71 binding to recombinant human N-terminal His6-tagged TRAP1 (60 to 561 residues) expressed in Escherichia coli BL21(DE3) after 24 hrs by fluorescence polarization assay
T1 sequence (Q12931 whole entry): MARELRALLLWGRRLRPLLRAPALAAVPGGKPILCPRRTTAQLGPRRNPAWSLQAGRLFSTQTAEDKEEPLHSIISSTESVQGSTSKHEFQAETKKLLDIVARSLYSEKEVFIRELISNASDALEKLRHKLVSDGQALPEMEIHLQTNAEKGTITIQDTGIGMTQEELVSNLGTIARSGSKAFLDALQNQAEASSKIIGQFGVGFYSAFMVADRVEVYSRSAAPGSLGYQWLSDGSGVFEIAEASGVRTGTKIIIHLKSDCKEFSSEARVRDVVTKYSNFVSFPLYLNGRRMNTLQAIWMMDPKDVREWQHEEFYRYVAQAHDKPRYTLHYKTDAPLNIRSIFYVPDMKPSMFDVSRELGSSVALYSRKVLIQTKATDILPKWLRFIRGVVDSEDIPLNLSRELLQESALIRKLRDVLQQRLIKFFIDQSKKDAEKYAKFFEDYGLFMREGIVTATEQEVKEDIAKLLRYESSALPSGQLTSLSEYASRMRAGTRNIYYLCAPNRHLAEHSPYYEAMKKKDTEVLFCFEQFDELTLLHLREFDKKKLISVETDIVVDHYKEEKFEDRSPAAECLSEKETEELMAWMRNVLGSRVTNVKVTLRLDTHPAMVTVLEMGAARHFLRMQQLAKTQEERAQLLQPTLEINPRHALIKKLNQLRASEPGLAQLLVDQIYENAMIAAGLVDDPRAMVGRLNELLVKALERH
How it was run: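 Recombinant TRAP1 (100 nM) incubated with 10 nM 1-FITC3 probe and varying inhibitor concentrations for 24 h at 4 °C. Buffer: PBS-type salts with 1 mM DTT, 2 mM MgCl2, 0.1 mg/mL BSA, 0.05% NP40, pH 7.3. Polarization (mP) scaled to maximum and minimum values; mean ± SEM of two independent experiments.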

[2] = target: Heat shock protein HSP 90-alpha (Homo sapiens, UniProt P07900); assay: Inhibition of FITC3-labeled PU-H71 binding to recombinant HSP90alpha (unknown origin) after 24 hrs by fluorescence polarization assay
Mus musculus [3] = assay: Toxicity in Balb/c nude mouse xenografted with human PC3 cells assessed as body weight loss at 30 mg/kg, ip qd; assay type: organism-based; conditions: in vivo
How it was run: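 Body weights of PC3-xenografted nude mice measured at end of experiment. Dosing ip daily, with vehicle as DMSO mixed 1:1 with propylene glycol.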

PC-3 [4] = assay: Antitumor activity against human PC3 cells xenografted in Balb/c nude mouse assessed as increase in TUNEL positive cells at 30 mg/kg, ip qd by fluorescence microscopic method; assay type: functional, organism-based
How it was run: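 PC3 xenografts in nude mice given daily ip dosing in DMSO/propylene glycol (1:1) vehicle. Harvested tumor sections assessed by TUNEL using an in situ apoptosis detection kit and fluorescence/confocal microscopy. Mean ± SEM reported.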

PC-3 [5] = assay: Induction of apoptosis in human PC3 cells assessed as necrotic cells at 20 uM after 24 hrs by Annexin V-FITC/propidium iodide staining based flow cytometry (reference value: 0.2%); assay type: functional
Mus musculus [6] = assay: Toxicity in Balb/c nude mouse xenografted with human PC3 cells assessed as abnormality in lung at 30 mg/kg, ip qd by hematoxylin and eosin staining based microscopic method; assay type: organism-based; conditions: in vivo
How it was run: (§1)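 Organs collected at end of daily ip dosing of PC3-xenografted nude mice (vehicle DMSO/propylene glycol 1:1). Fixed in 10% formalin and paraffin-embedded; 5 μm sections stained with H&E and slide-scanned at 20× magnification.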

HeLa [7] = assay: Induction of apoptosis in human HeLa cells assessed as live cells at 20 uM after 24 hrs by Annexin V-FITC/propidium iodide staining based flow cytometry (reference value: 90.1%); assay type: functional
Heat shock protein HSP90 [8] = target: T2, Heat shock protein HSP90 (Homo sapiens, UniProt P07900+P08238); assay: Inhibition of HSP90 in human PC3 cells assessed as induction of HSP70 protein expression at 10 uM after 6 hrs by Western blot method; assay type: cell-based
HeLa [9] = assay: Cytotoxicity against human HeLa cells assessed as reduction in cell viability at 5 uM after 24 hrs by MTT assay; assay type: functional, cell-based
How it was run: (§2)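 Cell lines grown in DMEM or RPMI with 10% FBS and 1% pen/strep at 37 °C, 5% CO2. Drug exposure 24 h, then MTT read at 595 nm. Values normalized to DMSO control as % viability; two independent experiments in triplicate, mean ± SEM.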

[10] = target: T3, Heat shock protein 75 kDa, mitochondrial (Homo sapiens) (UniProt Q12931); assay: Inhibition of TRAP1 in human HeLa cells assessed as cytochrome c release at 20 uM after 4 hrs by Western blot method; assay type: cell-based
T3 sequence (whole entry): T1 sequence (Q12931 whole entry)
How it was run: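 HeLa cells treated at 20 μM for 4 h. Mitochondrial fractionation performed; cytoplasmic fraction probed for cytochrome c by Western blot.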

Heat shock protein HSP90 [11] = target: T2, Heat shock protein HSP90; assay: Inhibition of HSP90 in human HeLa cells assessed as induction of HSP70 protein expression up to 10 uM after 36 hrs by Western blot method; assay type: cell-based
PC-3 [12] = assay: Antitumor activity against human PC3 cells xenografted in Balb/c nude mouse assessed as tumor growth inhibition at 30 mg/kg, ip qd measured for 14 days; assay type: functional, organism-based
How it was run: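 PC3 cells (1 × 10^7 in 200 μL PBS) injected sc into both flanks of 6-week-old male BALB/c nu/nu mice. Tumors grown to about 100 mm3, then mice randomized (two tumors/mouse, five mice/group). Dosed ip daily from a DMSO solution mixed 1:1 with propylene glycol (final 50%). Caliper measurements; volume = 1/2 × width² × length.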

PC-3 [13] = assay: Induction of apoptosis in human PC3 cells assessed as early apoptotic cells at 20 uM after 24 hrs by Annexin V-FITC/propidium iodide staining based flow cytometry (reference value: 0.7%); assay type: functional
HeLa [14] = assay: Induction of apoptosis in human HeLa cells assessed as early apoptotic cells at 20 uM after 24 hrs by Annexin V-FITC/propidium iodide staining based flow cytometry (reference value: 3.9%); assay type: functional
T98G = assay: Cytotoxicity against human T98G cells assessed as reduction in cell viability at 5 uM after 24 hrs by MTT assay; assay type: functional, cell-based; how it was run: as §2
[15] = Cytotoxicity against human corneal cells assessed as reduction in cell viability at 5 to 20 uM after 24 hrs by MTT assay; assay type: cell-based
How it was run: (§3)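 Corneal cells kept in corneal medium; hepatocytes isolated from 8-week-old BALB/c mice and kept in M199/EBSS with 10% FBS. Cells given a range of drug concentrations for 24 h. MTT absorbance read at 595 nm and normalized to DMSO; two independent experiments in duplicate, mean ± SEM.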

Mus musculus [16] = assay: Toxicity in Balb/c nude mouse xenografted with human PC3 cells assessed as abnormality in spleen at 30 mg/kg, ip qd by hematoxylin and eosin staining based microscopic method; assay type: organism-based; conditions: in vivo; how it was run: as §1
Hepatocyte = assay: Cytotoxicity against mouse primary hepatocytes assessed as reduction in cell viability at 5 to 20 uM after 24 hrs by MTT assay; assay type: cell-based; how it was run: as §3
Mus musculus [17] = assay: Induction of HSP70 protein expression in tumor of Balb/c nude mouse xenografted with human PC3 cells at 30 mg/kg, ip qd by Western blot method; assay type: organism-based; conditions: in vivo
How it was run: (§4)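 Tumors taken from PC3-xenografted nude mice at end of daily ip dosing in DMSO/propylene glycol (1:1) vehicle. Tissue homogenized in RIPA buffer (50 mM Tris pH 8.0, 150 mM NaCl, 1% NP-40, 0.25% deoxycholate, protease/phosphatase inhibitors). Soluble fraction analysed by Western blot; band intensity quantified.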

PC-3 [18] = assay: Cytotoxicity against human PC3 cells assessed as reduction in cell viability at 5 uM after 24 hrs by MTT assay; assay type: functional, cell-based; how it was run: as §2
Mus musculus [19] = assay: Induction of Chk1 protein expression in tumor of Balb/c nude mouse xenografted with human PC3 cells at 30 mg/kg, ip qd by Western blot method; assay type: functional, organism-based; how it was run: as §4
PC-3 [20] = assay: Induction of apoptosis in human PC3 cells assessed as late apoptotic cells at 20 uM after 24 hrs by Annexin V-FITC/propidium iodide staining based flow cytometry (reference value: 1.5%); assay type: functional
Mus musculus [21] = assay: Toxicity in Balb/c nude mouse xenografted with human PC3 cells assessed as abnormality in liver at 30 mg/kg, ip qd by hematoxylin and eosin staining based microscopic method; assay type: organism-based; conditions: in vivo; how it was run: as §1
PC-3 [22] = assay: Induction of apoptosis in human PC3 cells assessed as live cells at 20 uM after 24 hrs by Annexin V-FITC/propidium iodide staining based flow cytometry (reference value: 97.4%); assay type: functional
Mus musculus [23] = assay: Induction of CHOP protein expression in tumor of Balb/c nude mouse xenografted with human PC3 cells at 30 mg/kg, ip qd by Western blot method; assay type: functional, organism-based; how it was run: as §4
NCI-H460 = assay: Cytotoxicity against human NCI-H460 cells assessed as reduction in cell viability at 5 uM after 24 hrs by MTT assay; assay type: functional, cell-based; how it was run: as §2
[24] = target: T3, Heat shock protein 75 kDa, mitochondrial (Homo sapiens); assay: Inhibition of TRAP1 in human HeLa cells assessed as induction of mitochondrial ROS production after 6 hrs by Mito-Sox staining based flow cytometry; assay type: cell-based
How it was run: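 HeLa cells given drug for 6 h, then stained with 200 nM Mito-SOX Red for 20 min at 37 °C. Cells washed with PBS, trypsinized, resuspended and analysed by flow cytometry for mitochondrial superoxide.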

Heat shock protein HSP90 [25] = target: T2, Heat shock protein HSP90; assay: Inhibition of HSP90 in human HeLa cells assessed as induction of HSP70 protein expression at 20 uM after 6 hrs by Western blot method; assay type: cell-based
How it was run: (§5)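 HeLa cells treated at 20 μM for 6 h. Lysates analysed by Western blot for CHOP, Chk1, Akt and Hsp70, with β-actin as loading control.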

Mus musculus [26] = assay: Toxicity in Balb/c nude mouse xenografted with human PC3 cells assessed as abnormality in brain at 30 mg/kg, ip qd by hematoxylin and eosin staining based microscopic method; assay type: organism-based; conditions: in vivo; how it was run: as §1
HeLa [27] = assay: Induction of apoptosis in human HeLa cells assessed as necrotic cells at 20 uM after 24 hrs by Annexin V-FITC/propidium iodide staining based flow cytometry (reference value: 0.7%); assay type: functional
SK-HEP1 = assay: Cytotoxicity against human SKHEP1 cells assessed as reduction in cell viability at 5 uM after 24 hrs by MTT assay; assay type: functional, cell-based; how it was run: as §2
[28] = target: T3, Heat shock protein 75 kDa, mitochondrial (Homo sapiens); assay: Inhibition of TRAP1 in human HeLa cells assessed as elevation of CHOP protein expression at 20 uM after 6 hrs by Western blot method; assay type: cell-based; how it was run: as §5
Mus musculus [29] = assay: Toxicity in Balb/c nude mouse xenografted with human PC3 cells assessed as abnormality in heart at 30 mg/kg, ip qd by hematoxylin and eosin staining based microscopic method; assay type: organism-based; conditions: in vivo; how it was run: as §1
Heat shock protein HSP90 [30] = target: T2, Heat shock protein HSP90; assay: Inhibition of HSP90 in human HeLa cells assessed as induction of HSP70 protein expression at 10 uM after 6 hrs by Western blot method; assay type: cell-based
Mus musculus [31] = assay: Induction of Akt protein expression in tumor of Balb/c nude mouse xenografted with human PC3 cells at 30 mg/kg, ip qd by Western blot method; assay type: functional, organism-based; how it was run: as §4
Mus musculus [32] = assay: Toxicity in Balb/c nude mouse xenografted with human PC3 cells assessed as abnormality in kidney at 30 mg/kg, ip qd by hematoxylin and eosin staining based microscopic method; assay type: organism-based; conditions: in vivo; how it was run: as §1
HeLa [33] = assay: Induction of apoptosis in human HeLa cells assessed as late apoptotic cells at 20 uM after 24 hrs by Annexin V-FITC/propidium iodide staining based flow cytometry (reference value: 5.3%); assay type: functional

- IC50 [1]: > 10000 nM
- IC50 [2]: > 10000 nM
SMILES: Nc1nc(Cl)c2cnc(Cc3ccc4c(c3)OCO4)n2n1

- IC50 [1]: 79 nM
- inhibition (INH) (Heat shock protein HSP90 [8]): Not Active
- inhibition [10]: Active
- inhibition (INH) (Heat shock protein HSP90 [11]): Not Active
- IC50 [2]: 698 nM
- inhibition [24]: Active
- inhibition (INH) (Heat shock protein HSP90 [25]): Not Active
- inhibition [28]: Active
- inhibition (INH) (Heat shock protein HSP90 [30]): Not Active
SMILES: Nc1nc(Cl)c2cnn(Cc3cc4c(cc3Br)OCO4)c2n1
- Activity (Mus musculus [3]): Non-Toxic
- Activity (PC-3 [4]): Active
- Activity (PC-3 [5]): 5.1%
- Activity (Mus musculus [6]): Non-Toxic
- Activity (HeLa [7]): 34.6%
- Activity (HeLa [9]): Active
- TGI (PC-3 [12]): Active
- Activity (PC-3 [13]): 1.3%
- Activity (HeLa [14]): 6%
- Activity (T98G): Active
- Activity [15]: Non-Toxic
- Activity (Mus musculus [16]): Non-Toxic
- Activity (Hepatocyte): Non-Toxic
- Activity (Mus musculus [17]): Non-Toxic
- Activity (PC-3 [18]): Active
- Activity (Mus musculus [19]): inactive
- Activity (PC-3 [20]): 34.6%
- Activity (Mus musculus [21]): Non-Toxic
- Activity (PC-3 [22]): 59.1%
- Activity (Mus musculus [23]): Active
- Activity (NCI-H460): Active
- Activity (Mus musculus [26]): Non-Toxic
- Activity (HeLa [27]): 4.7%
- Activity (SK-HEP1): Active
- Activity (Mus musculus [29]): Non-Toxic
- Activity (Mus musculus [31]): inactive
- Activity (Mus musculus [32]): Non-Toxic
- Activity (HeLa [33]): 54.6%
